Assays:
[1] = Drug uptake in CD-1 mouse frontal cortex at 70 uCi, iv followed by compound washout by gamma-counting analysis; format: ADME, organism-based; conditions: in vivo
In short: (§1)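 Male CD-1 mice (25–30 g), three per time point. [18F] radiotracer (70 µCi, SA 8000–12000 mCi/µmol, in 0.2 mL saline) given by tail vein. Killed at several times up to 90 min. Dissected regions weighed and gamma counted against injectate standards, giving %ID/g.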

Brain [2] = test: Drug uptake in CD-1 mouse other brain region at 70 uCi, iv after 90 mins in presence of cytisine; format: ADME, organism-based; conditions: in vivo, 1.5 h
[3] = Drug uptake in CD-1 mouse superior and inferior colliculus at 0.07 mCi, iv after 90 mins co-administered with SSR180711; format: ADME, organism-based; conditions: in vivo, 1.5 h
In short: (§2)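 Male CD-1 mice. [18F]tracer (0.07 mCi, SA 7900 mCi/µmol, 0.2 mL) co-injected i.v. with blocker at 0 (vehicle), 0.02, 0.2, 1 or 3 mg/kg. Blocker dissolved in saline:alcohol 9:1, pH 5.5. Brain regions harvested at 90 min and gamma-counted. %ID/g, mean ± SD, n=3 per dose; ANOVA versus controls.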

Brain [4] = test: Drug uptake in CD-1 mouse other brain regions at 0.07 mCi, iv after 90 mins co-administered with SSR180711; format: ADME, organism-based; conditions: in vivo, 1.5 h; in short: as §2
[5] = Drug uptake in CD-1 mouse superior and inferior colliculus at 70 uCi, iv followed by compound washout by gamma-counting analysis; format: ADME, organism-based; conditions: in vivo
In short: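 Male CD-1 mice (25–30 g) given [18F]radioligand i.v. into a lateral tail vein (70 µCi, 8000–12000 mCi/µmol, in 0.2 mL saline). Killed by cervical dislocation at various times, three per time point. Brains dissected on ice; regions weighed and gamma-counted with injectate standards. Result as %ID/g.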

Cerebellum [6] = test: Drug uptake in CD-1 mouse cerebellum at 0.07 mCi, iv after 90 mins co-administered with 3 mg/kg SSR180711; format: ADME, organism-based; design: dose 3 mg/kg, route intravenous; conditions: in vivo, 1.5 h
In short: (§3)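 Male CD-1 mice (25–30 g), three per dose. Blocker in saline:ethanol 9:1 pH 5.5, given i.v. with [18F] radiotracer (70 µCi, SA 7900 mCi/µmol). Blocker doses 0, 0.02, 0.2, 1 and 3 mg/kg. Regions dissected 90 min later and gamma counted. Expressed as %ID/g, mean ± SD.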

Cerebellum [7] = test: Drug uptake in CD-1 mouse cerebellum at 0.07 mCi, iv after 90 mins in presence of 3-(1,4-Diazabicyclo[3.2.2]nonan-4-yl)-6-fluorodibenzo[b,d]thiophene 5,5-Dioxide; format: ADME, organism-based; conditions: in vivo, 1.5 h
In short: (§4)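 Male CD-1 mice, n=3. [18F] radiotracer (70 µCi, 0.2 mL) given i.v. together with unlabeled blocker in saline pH 5.5. Brain regions dissected at 90 min, gamma counted, expressed as %ID/g.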

Hippocampus [8] = test: Drug uptake in CD-1 mouse hippocampus at 70 uCi, iv administered 10 mins post SCH23390 challenge measured after 90 mins; format: ADME, organism-based; conditions: in vivo, 1.5 h
In short: (§5)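 Male CD-1 mice, n=3. Drug at 2 mg/kg s.c. in saline:DMSO 5:1, with vehicle controls. [18F] radiotracer (70 µCi, SA ~14000 mCi/µmol) given i.v. 10 min later. Regions harvested 90 min after tracer, gamma counted, expressed as %ID/g. Compared by single-factor ANOVA.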

Cerebellum [9] = test: Drug uptake in CD-1 mouse cerebellum at 0.07 mCi, iv after 90 mins in presence of 7-(1,4-Diazabicyclo[3.2.2]nonan-4-yl)-2-fluorodibenzo[b,d]-thiophene 5,5-Dioxide; format: ADME, organism-based; conditions: in vivo, 1.5 h; in short: as §4
Hippocampus [10] = test: Drug uptake in CD-1 mouse hippocampus at 70 uCi, iv administered 10 mins post naltrindole challenge measured after 90 mins; format: ADME, organism-based; conditions: in vivo, 1.5 h; in short: as §5
Cerebellum [11] = test: Drug uptake in CD-1 mouse cerebellum at 70 uCi, iv administered 10 mins post SSR180711 challenge measured after 90 mins; format: ADME, organism-based; conditions: in vivo, 1.5 h
Brain [12] = test: Drug uptake in CD-1 mouse other brain region at 70 uCi, iv administered 10 mins post ondansetron challenge measured after 90 mins; format: ADME, organism-based; conditions: in vivo, 1.5 h
In short: (§6)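 Male CD-1 mice (25–30 g). […] Brains removed 90 min later and dissected on ice. Regions weighed and gamma-counted against injectate standards. Result as %ID/g, mean ± SD, n=3; ANOVA versus controls.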

Cerebellum [13] = test: Drug uptake in CD-1 mouse cerebellum at 70 uCi, iv administered 10 mins post ketanserin challenge measured after 90 mins; format: ADME, organism-based; conditions: in vivo, 1.5 h; in short: as §5
Hippocampus [14] = test: Drug uptake in CD-1 mouse hippocampus at 70 uCi, iv administered 10 mins post ketanserin challenge measured after 90 mins; format: ADME, organism-based; conditions: in vivo, 1.5 h; in short: as §5
Hippocampus [15] = test: Drug uptake in CD-1 mouse hippocampus at 70 uCi, iv followed by compound washout by gamma-counting analysis; format: ADME, organism-based; conditions: in vivo; in short: as §1
Hippocampus [16] = test: Drug uptake in CD-1 mouse hippocampus at 0.07 mCi, iv after 90 mins relative to drug uptake in CD-1 mouse cerebellum; format: ADME, organism-based; conditions: in vivo, 1.5 h
Cerebellum [17] = test: Drug uptake in CD-1 mouse cerebellum at 70 uCi, iv followed by compound washout by gamma-counting analysis; format: ADME, organism-based; conditions: in vivo; in short: as §1
Cortex [18] = test: Drug uptake in CD-1 mouse cortex at 0.07 mCi, iv after 90 mins co-administered with SSR180711; format: ADME, organism-based; conditions: in vivo, 1.5 h; in short: as §3
[19] = Drug uptake in CD-1 mouse superior and inferior colliculus at 70 uCi, iv after 90 mins in presence of cytisine; format: ADME, organism-based; conditions: in vivo, 1.5 h
Hippocampus [20] = test: Drug uptake in CD-1 mouse hippocampus at 70 uCi, iv administered 10 mins post ondansetron challenge measured after 90 mins; format: ADME, organism-based; conditions: in vivo, 1.5 h; in short: as §5
Nucleic Acid = test: Ratio of drug uptake from cortex to cerebellum in CD-1 mouse after 90 mins; format: ADME, tissue-based; conditions: 1.5 h
Cortex [21] = test: Drug uptake in CD-1 mouse cortex at 70 uCi, iv administered 10 mins post SCH23390 challenge measured after 90 mins; format: ADME, organism-based; conditions: in vivo, 1.5 h; in short: as §5
Cortex [22] = test: Drug uptake in CD-1 mouse cortex at 70 uCi, iv after 90 mins in presence of cytisine; format: ADME, organism-based; conditions: in vivo, 1.5 h
In short: (§7)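 Male CD-1 mice, n=3. […] [18F] radiotracer (70 µCi, SA ~14000 mCi/µmol) given i.v. 5 min later. Regions harvested at 90 min, gamma counted, expressed as %ID/g.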

Striatum = test: Drug uptake in CD-1 mouse striatum at 0.07 mCi, iv after 90 mins co-administered with SSR180711; format: ADME, organism-based; conditions: in vivo, 1.5 h; in short: as §2
Cortex [23] = test: Drug uptake in CD-1 mouse cortex at 70 uCi, iv after 90 mins in presence of nicotine; format: ADME, organism-based; conditions: in vivo, 1.5 h; in short: as §7
Brain [24] = test: Drug uptake in CD-1 mouse other brain region at 70 uCi, iv administered 10 mins post ketanserin challenge measured after 90 mins; format: ADME, organism-based; conditions: in vivo, 1.5 h; in short: as §6
Cerebellum [25] = test: Drug uptake in CD-1 mouse cerebellum at 70 uCi, iv administered 10 mins post SCH23390 challenge measured after 90 mins; format: ADME, organism-based; conditions: in vivo, 1.5 h; in short: as §5
[26] = Drug uptake in CD-1 mouse superior and inferior colliculus at 70 uCi, iv administered 10 mins post ketanserin challenge measured after 90 mins; format: ADME, organism-based; conditions: in vivo, 1.5 h; in short: as §6
Cortex [27] = test: Drug uptake in CD-1 mouse cortex at 70 uCi, iv administered 10 mins post naltrindole challenge measured after 90 mins; format: ADME, organism-based; conditions: in vivo, 1.5 h; in short: as §5
Cerebellum [28] = test: Drug uptake in CD-1 mouse cerebellum at 70 uCi, iv after 90 mins in presence of nicotine; format: ADME, organism-based; conditions: in vivo, 1.5 h; in short: as §7

O=S1(=O)c2cc(N3CCN4CCC3CC4)ccc2-c2cccc([18F])c21
Drug uptake [1]: Active
Drug uptake (Brain [2]): Not Active
Drug uptake [3]: Not Active
Drug uptake (Brain [4]): Not Active
Drug uptake [5]: Active
Drug uptake (Cerebellum [6]): Not Active
Drug uptake (Cerebellum [7]): Active
Drug uptake (Hippocampus [8]): Active
Drug uptake (Cerebellum [9]): Active
Drug uptake (Hippocampus [10]): Active
Drug uptake (Cerebellum [11]): Not Active
Drug uptake (Brain [12]): Active
Drug uptake (Cerebellum [13]): Active
Drug uptake (Hippocampus [14]): Active
Drug uptake (Hippocampus [15]): Active
Drug uptake (Hippocampus [16]): 94%
Drug uptake (Cerebellum [17]): Active
Drug uptake (Cortex [18]): Not Active
Drug uptake [19]: Not Active
Drug uptake (Hippocampus [20]): Active
Ratio (Nucleic Acid): 5.3
Drug uptake (Cortex [21]): Active
Drug uptake (Cortex [22]): Not Active
Drug uptake (Striatum): Not Active
Drug uptake (Cortex [23]): Not Active
Drug uptake (Brain [24]): Active
Drug uptake (Cerebellum [25]): Active
Drug uptake [26]: Active
Drug uptake (Cortex [27]): Active
Drug uptake (Cerebellum [28]): Active

— ChEMBL document CHEMBL3232832, “Derivatives of dibenzothiophene for positron emission tomography imaging of α7-nicotinic acetylcholine receptors” (J Med Chem, 2013)
